According to ChEMBL document CHEMBL1165950, “Design and synthesis of new potent anticancer pyrazoles with high FLT3 kinase inhibitory selectivity” (Bioorg Med Chem, 2010):

What was measured:
Assay type in all cases: functional
SNB-75 = experiment: Cytotoxicity against human SNB75 cells assessed as cell growth at 10 uM; settings: read-out: Activity
Procedure, shortened: (§1)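 NCI-60 screen: cells grown in RPMI 1640 with 5% FBS and 2 mM L-glutamine, plated at 5000–40,000 cells/well according to doubling time, and preincubated 24 h at 37 °C, 5% CO2. The single 10 µM dose (DMSO stock) was added, then incubated 48 h. Cells were TCA-fixed and stained with 0.4% SRB, read at 515 nm, and growth % calculated against time-zero and control plates.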

OVCAR-8 = experiment: Cytotoxicity against human OVCAR8 cells assessed as cell growth at 1 uM after 48 hrs by sulforhodamine B assay; settings: OVCAR-8, 48 h, read-out: Activity
HCT-15 = experiment: Cytotoxicity against human HCT15 cells assessed as cell growth at 0.001 uM after 48 hrs by sulforhodamine B assay; settings: HCT-15, 48 h, read-out: Activity
NCI-H226 = experiment: Cytotoxicity against human NCI-H226 cells assessed as cell growth at 10 uM; settings: read-out: Activity; procedure, shortened: as §1
RXF 393 = experiment: Cytotoxicity against human RXF393 cells assessed as cell growth at 10 uM; settings: read-out: Activity; procedure, shortened: as §1
PC-3 [1] = experiment: Cytotoxicity against human PC3 cells assessed as cell growth at 0.01 uM after 48 hrs by sulforhodamine B assay; settings: PC-3, 48 h, read-out: Activity
OVCAR-4 = experiment: Cytotoxicity against human OVCAR4 cells assessed as cell growth at 1 uM after 48 hrs by sulforhodamine B assay; settings: OVCAR-4, 48 h, read-out: Activity
OVCAR-5 = experiment: Growth inhibition of human OVCAR5 cells after 48 hrs by sulforhodamine B assay; settings: OVCAR-5, 48 h
Procedure, shortened: (§2)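 NCI 60-cell screen, five-dose mode. Cells grown in RPMI 1640 with 5% FBS and 2 mM L-glutamine and plated at 5000-40,000 cells/well according to doubling time. After 24 h preincubation, a Tz plate was TCA-fixed. Five concentrations (10-fold or 1/2 log dilutions) were applied for 48 h at 37 °C. SRB staining read at 515 nm. IC50 taken from [(Ti-Tz)/(C-Tz)]×100 = 50.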

HOP-62 = experiment: Cytotoxicity against human HOP62 cells assessed as cell growth at 10 uM after 48 hrs by sulforhodamine B assay; settings: HOP-62, 48 h, read-out: Activity
IGROV-1 = experiment: Cytotoxicity against human IGROV1 cells assessed as cell growth at 0.01 uM after 48 hrs by sulforhodamine B assay; settings: IGROV-1, 48 h, read-out: Activity
BT-549 [2] = experiment: Cytotoxicity against human BT549 cells assessed as cell growth at 10 uM after 48 hrs by sulforhodamine B assay; settings: BT-549, 48 h, read-out: Activity
Procedure, shortened: (§3)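 NCI-60 five-dose screen. Cells were grown in RPMI 1640 with 5% FBS and 2 mM L-glutamine, plated at 5000–40,000 cells/well and preincubated for 24 h. Time-zero plates were TCA-fixed. DMSO-solubilized drug was added at five concentrations (10-fold or ½-log serial dilutions) for 48 h at 37 °C, 5% CO2. Cells were TCA-fixed, stained with 0.4% SRB and read at 515 nm. Percent growth used time-zero, control and test absorbances.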

NCI-H522 [3] = experiment: Cytotoxicity against human NCI-H522 cells assessed as cell growth at 10 uM; settings: read-out: Activity; procedure, shortened: as §1
SF-295 = experiment: Growth inhibition of human SF295 cells after 48 hrs by sulforhodamine B assay; settings: SF-295, 48 h; procedure, shortened: as §2
BT-549 [4] = experiment: Cytotoxicity against human BT549 cells assessed as cell growth at 0.001 uM after 48 hrs by sulforhodamine B assay; settings: BT-549, 48 h, read-out: Activity; procedure, shortened: as §3
MDA-MB-468 = experiment: Cytotoxicity against human MDA-MB-468 cells assessed as cell growth at 0.01 uM after 48 hrs by sulforhodamine B assay; settings: MDA-MB-468, 48 h, read-out: Activity
T47D = experiment: Cytotoxicity against human T47D cells assessed as cell growth at 10 uM after 48 hrs by sulforhodamine B assay; settings: read-out: Activity
HCC 2998 = experiment: Cytotoxicity against human HCC2998 cells assessed as cell growth at 0.001 uM after 48 hrs by sulforhodamine B assay; settings: HCC 2998, 48 h, read-out: Activity
[5] = Cytotoxicity against human RPMI8266 cells assessed as cell growth at 1 uM after 48 hrs by sulforhodamine B assay; settings: read-out: Activity
SK-MEL-2 = experiment: Cytotoxicity against human SK-MEL-2 cells assessed as cell growth at 0.001 uM after 48 hrs by sulforhodamine B assay; settings: SK-MEL-2, 48 h, read-out: Activity
NCI-H522 [6] = experiment: Cytotoxicity against human NCI-H522 cells assessed as cell growth at 10 uM after 48 hrs by sulforhodamine B assay; settings: NCI-H522, 48 h, read-out: Activity
SW-620 [7] = experiment: Cytotoxicity against human SW620 cells assessed as cell growth at 0.01 uM after 48 hrs by sulforhodamine B assay; settings: SW-620, 48 h, read-out: Activity
M14 = experiment: Growth inhibition of human M14 cells after 48 hrs by sulforhodamine B assay; settings: M14, 48 h; procedure, shortened: as §2
KM12 = experiment: Growth inhibition of human KM12 cells after 48 hrs by sulforhodamine B assay; settings: KM12, 48 h; procedure, shortened: as §2
PC-3 [8] = experiment: Cytotoxicity against human PC3 cells assessed as cell growth at 10 uM; settings: read-out: Activity; procedure, shortened: as §1
MCF7 = experiment: Cytotoxicity against human MCF7 cells assessed as cell growth at 0.01 uM after 48 hrs by sulforhodamine B assay; settings: MCF7, 48 h, read-out: Activity
NCI-H23 = experiment: Cytotoxicity against human NCI-H23 cells assessed as cell growth at 0.001 uM after 48 hrs by sulforhodamine B assay; settings: NCI-H23, 48 h, read-out: Activity
CCRF-CEM = experiment: Cytotoxicity against human CCRF-CEM cells assessed as cell growth at 0.01 uM after 48 hrs by sulforhodamine B assay; settings: read-out: Activity; procedure, shortened: as §3
HOP-92 = experiment: Cytotoxicity against human HOP92 cells assessed as cell growth at 10 uM after 48 hrs by sulforhodamine B assay; settings: HOP-92, 48 h, read-out: Activity
LOX IMVI = experiment: Growth inhibition of human LOXIMVI cells after 48 hrs by sulforhodamine B assay; procedure, shortened: as §2
SW-620 [9] = experiment: Growth inhibition of human SW620 cells after 48 hrs by sulforhodamine B assay; settings: SW-620, 48 h; procedure, shortened: as §2
A549 = experiment: Cytotoxicity against human A549 cells assessed as cell growth at 10 uM after 48 hrs by sulforhodamine B assay; settings: A549, 48 h, read-out: Activity; procedure, shortened: as §3
[10] = Cytotoxicity against human Hs 578T cells assessed as cell growth at 0.01 uM after 48 hrs by sulforhodamine B assay; settings: read-out: Activity
[11] = read-out: LC50 (the source's name)

What does the source list for `COc1cc(C)cc(-c2nn(CC#N)cc2-c2ccc(-c3cccc(C(C)=O)c3)nc2)c1`?
growth at 10 µM (SNB-75): -23.9%; growth at 1 µM (OVCAR-8): 14%; growth at 0.001 µM (HCT-15): 95%; growth at 10 µM (NCI-H226): 47.8%; growth at 10 µM (RXF 393): -51%; growth at 0.01 µM (PC-3 [1]): 88%; growth at 1 µM (OVCAR-4): 19%; GI50 (OVCAR-5): 2.43 µM; TGI (OVCAR-5): 33.9 µM; CC50 (OVCAR-5; [11]): > 100 µM; growth at 10 µM (HOP-62): -12%; growth at 0.01 µM (IGROV-1): 92%; growth at 10 µM (BT-549 [2]): -24%; growth at 10 µM (NCI-H522 [3]): -3.15%; GI50 (SF-295): 2.63 µM; TGI (SF-295): > 100 µM; CC50 (SF-295; [11]): > 100 µM; growth at 0.001 µM (BT-549 [4]): 99%; growth at 0.01 µM (MDA-MB-468): 82%; growth at 10 µM (T47D): -29%; growth at 0.001 µM (HCC 2998): 87%; growth at 1 µM [5]: 8%; growth at 0.001 µM (SK-MEL-2): 89%; growth at 10 µM (NCI-H522 [6]): -40%; growth at 0.01 µM (SW-620 [7]): 91%; GI50 (M14): 1.17 µM; TGI (M14): 3.3 µM; GI50 (KM12): 2.23 µM; TGI (KM12): 13.9 µM; CC50 (KM12; [11]): > 100 µM; growth at 10 µM (PC-3 [8]): 31.5%; growth at 0.01 µM (MCF7): 97%; growth at 0.001 µM (NCI-H23): 94%; growth at 0.01 µM (CCRF-CEM): 94%; growth at 10 µM (HOP-92): -17%; GI50 (LOX IMVI): 3.52 µM; TGI (LOX IMVI): > 100 µM; CC50 (LOX IMVI; [11]): > 100 µM; GI50 (SW-620 [9]): 1.3 µM; TGI (SW-620 [9]): 19.3 µM; CC50 (SW-620 [9]; [11]): > 100 µM; growth at 10 µM (A549): -22%; growth at 0.01 µM [10]: 100%
